Calls of active or inactive are those of the source. No rule for the calls is given here.

One data set relates to J774.A1. Briefly: Cytotoxicity against mouse J774.A1 cells assessed as effect on cell viability at <=50 uM after 24 hrs. It counts as cell-based. Conditions: j774.a1, 24 h.
As for `Cc1ccc(C(=O)N/N=C/c2ccc(-c3ccc(Cl)cc3)o2)cn1`, the Activity entry was “Non-toxic”.

Another data set relates to J774.A1. Briefly: Stimulation of TNFalpha production in mouse J774.A1 cells at 50 uM after 24 hrs by ELISA relative to untreated control. It is filed as functional.
Conditions: not given
In a few lines: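 Murine J774.A1 macrophages grown in DMEM with 10% heat-inactivated FBS and 10 mM HEPES at 37°C under 5% CO2, detached by scraping. Plated at 2×10^5 cells/well in medium with 3% FBS and exposed 24 hr to compound, DMSO vehicle or LPS. Supernatant TNF-α measured by murine ELISA against a standard curve. Reported as fold-increase over DMSO control.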
On to `Cc1ccc(C(=O)N/N=C/c2ccc(-c3ccc(Cl)cc3)o2)cn1`, for which the outcome was inactive. `O=C(N/N=C/c1ccco1)c1cccc(F)c1`: the result was inactive.

Turning to `O=C(N/N=C/c1ccc(-c2cccc(Cl)c2)o1)c1ccc([N+](=O)[O-])cc1`, the outcome was inactive. Take `O=C(N/N=C/c1cc(Br)cc(I)c1O)c1ccc2c(c1)OCCO2`: the outcome was inactive. As for `O=C(N/N=C/c1cc(Br)c(Br)o1)c1ccc2c(c1)OCO2`, the “fold change (FC)” value was less than 5. As to `O=C(N/N=C/c1cc(/N=N\c2cccc(C(F)(F)F)c2)ccc1O)c1ccc2c(c1)OCO2`, the result was inactive. Turning to `CN(C)c1ccc(/C=N\NC(=O)c2ccccc2O)cc1`, the result was inactive. For the compound `O=C(N/N=C/c1ccc([N+](=O)[O-])o1)c1cc([N+](=O)[O-])cc([N+](=O)[O-])c1O`, the outcome was inactive. On the same count and under the same terms, to `COc1ccc(/C=N/NC(=O)c2ccc3c(c2)OCO3)c(OC)c1` belongs “inactive”. For `O=C(N/N=C/c1cc(Br)cc(Br)c1OC(=O)c1ccccc1)c1ccc2c(c1)OCO2`, the “fold change (FC)” value is less than 5. Take `Cc1cc(C)n(Cc2ccc(C(=O)N/N=C/c3ccco3)cc2)n1`: the result was inactive.

On to `O=C(N/N=C/c1ccc(-c2ccc([N+](=O)[O-])cc2)o1)c1cccc(O)c1`, for which the result was inactive. Same read-out and setting: to `O=C(N/N=C/c1ccco1)c1cccnc1` belongs “inactive”.

`O=C(N/N=C/c1ccc(-c2ccc(Cl)c(Cl)c2)o1)c1ccc2c(c1)OCO2`: the “fold change (FC)” value was less than 5. For `O=C(N/N=C/c1ccc(-c2cccc(Br)c2)o1)c1cccnc1`, the “fold change (FC)” value is on record as 50. On to `O=C(O)COc1ccccc1/C=N/NC(=O)c1ccc2c(c1)OCO2`, for which the result was inactive. As for `O=C(N/N=C/c1ccc(-c2cccc(Cl)c2Cl)o1)c1ccccc1`, the “fold change (FC)” value amounted to 8. Same read-out and setting: to `O=C(N/N=C/c1ccc(-c2cc(Cl)ccc2Cl)o1)c1ccc([N+](=O)[O-])cc1` belongs less than 5. `CCN1C(=O)/C(=N\NC(=O)c2ccc3c(c2)OCO3)c2ccccc21`: the result was inactive. Turning to `O=C(N/N=C/c1ccc(-c2cccc(C(F)(F)F)c2)o1)c1ccc([N+](=O)[O-])cc1`, the “fold change (FC)” value is recorded as less than 5. Regarding `O=C(N/N=C/c1c(O)ccc2ccccc12)c1ccc2c(c1)OCO2`, the outcome was inactive. Consider `CCOc1ncccc1C(=O)N/N=C/c1ccc([N+](=O)[O-])o1`, for which the result was inactive. With `O=C(N/N=C1\C(=O)N(Cc2cccc3ccccc23)c2ccccc21)c1ccc2c(c1)OCO2`, the outcome was inactive. The same measure, in the same setting: to `COc1ccccc1OCc1ccc(C(=O)N/N=C/c2ccco2)cc1` belongs “inactive”; to `O=C(/C=C\c1ccco1)Oc1ccc(/C=N\NC(=O)c2ccc3c(c2)OCO3)cc1`, “inactive”; to `COc1ccc(C(=O)N/N=C\c2ccc(N(C)C)cc2)cc1`, “inactive”. For the compound `CN(C)c1ccc(/C=N/NC(=O)c2ccc3c(c2)OCO3)cc1`, the result was inactive.

For the compound `CC(C)N1C(=O)/C(=N\NC(=O)c2ccc3c(c2)OCO3)c2ccccc21`, the result was inactive. As for `O=C(N/N=C/c1ccc(-c2ccc(Cl)c(Cl)c2)o1)c1ccccc1O`, the outcome was inactive. As to `COc1ccc(-c2ccc(/C=N/NC(=O)c3ccc([N+](=O)[O-])cc3)o2)cc1Cl`, the outcome was inactive. `Cc1ccc(C(=O)N/N=C/c2ccc(-c3cc(Cl)c(Cl)cc3Cl)o2)cn1`: the “fold change (FC)” value is less than 5.

Take `O=C(N/N=C/c1ccc([N+](=O)[O-])o1)c1ccc(O)cc1O`: the outcome was inactive. In the case of `CCOc1cc(/C=N\NC(=O)c2ccc3c(c2)OCO3)ccc1OC(=O)c1ccc(Br)cc1`, the “fold change (FC)” value is recorded as less than 5. For `O=C(N/N=C/c1ccco1)c1ccccc1`, the result was inactive. Still for that read-out and setting: with `O=C(N/N=C/c1ccco1)c1ccc(Cl)cc1Cl` the entry was “inactive”; with `COc1cc(Br)ccc1C(=O)N/N=C/c1ccco1`, “inactive”. `O=C(N/N=C/c1ccc(-c2ccc(Cl)c([N+](=O)[O-])c2)o1)c1ccc2c(c1)OCO2`: the result was inactive.

Turning to `COc1ccc(Cl)cc1/C=N/NC(=O)c1ccc2c(c1)OCCO2`, the outcome was inactive.

On to `O=C(N/N=C/c1ccco1)c1ccc(Br)cc1O`, for which the outcome was inactive. The same measure, in the same setting: with `CC(C)(C)c1ccc(C(=O)N/N=C/c2ccc(-c3ccc([N+](=O)[O-])cc3)o2)cc1` the entry was “inactive”. On the same count and under the same terms, to `O=C(N/N=C/c1cc(Br)c(Br)o1)c1ccc2c(c1)OCCO2` belongs “inactive”. Regarding `O=C(N/N=C/c1ccc(-c2ccccc2Cl)o1)c1ccc(Cl)cc1Cl`, the “fold change (FC)” value was less than 5.

Consider `O=C(N/N=C/c1ccc(-c2cccc(C(F)(F)F)c2)o1)c1ccc(Br)cc1`, for which the outcome was inactive. Regarding `O=C(N/N=C/c1ccc(-c2ccc(Cl)cc2Cl)o1)c1ccccc1[N+](=O)[O-]`, the outcome was inactive. For `O=C(N/N=C/c1ccc(-c2cccc(C(F)(F)F)c2)o1)c1cc(I)ccc1Cl`, the “fold change (FC)” value is recorded as less than 5. Turning to `Cc1ccc(C(=O)N/N=C/c2ccc(C)o2)cc1`, the result was inactive. For the compound `COc1cc(/C=N\NC(=O)c2ccc3c(c2)OCO3)ccc1OCc1ccccc1`, the “fold change (FC)” value turned out to be 7.

On to `O=C(N/N=C/c1ccc(-c2cccc(C(F)(F)F)c2)o1)c1ccc(F)cc1`, for which the “fold change (FC)” value was 35. On to `COc1cc(/C=N\NC(=O)c2cccc(C)c2O)ccc1OCc1ccccc1`, for which the result was inactive. Take `COc1ccc(Br)cc1C(=O)N/N=C/c1ccc(C)o1`: the result was inactive. Regarding `C/C(=N\NC(=O)c1ccc2c(c1)OCO2)c1cccc([N+](=O)[O-])c1`, the outcome was inactive. Consider `O=C(N/N=C/c1ccc(-c2ccc([N+](=O)[O-])cc2Cl)o1)c1ccc2c(c1)OCO2`, for which the “fold change (FC)” value was determined as 35. Take `COc1ccc(C(=O)N/N=C/c2ccc(-c3ccc(Cl)c(C(=O)O)c3)o2)cc1`: the result was inactive. In the case of `CN(C)c1ccc(/C=N\NC(=O)c2cccc(F)c2)cc1`, the result was inactive. Consider `O=C(/C=C/c1ccco1)Oc1cccc(/C=N/NC(=O)c2ccc3c(c2)OCO3)c1`, for which the outcome was inactive. Regarding `O=C(N/N=C/c1cc(/N=N\c2cccc3ccccc23)ccc1O)c1ccc2c(c1)OCO2`, the result was inactive. On to `O=C(N/N=C/c1ccc(-c2ccc(O)c(C(=O)O)c2)o1)c1cccnc1`, for which the outcome was inactive.

Consider `COc1cc(/C=N\NC(=O)c2ccc3c(c2)OCO3)ccc1OC(=O)c1ccco1`, for which the result was inactive. As to `O=C(N/N=C/c1ccc(Br)o1)c1ccccc1`, the result was inactive. Regarding `COc1ccc(/C(C)=N/NC(=O)c2ccc3c(c2)OCCO3)cc1[N+](=O)[O-]`, the outcome was inactive. Regarding `CN(C)c1ccc(/C=N\NC(=O)c2ccc([N+](=O)[O-])cc2)cc1`, the “fold change (FC)” value was 25. Still for that read-out and setting: with `Cc1ccc(C(=O)N/N=C/c2ccc(-c3cccc(C(F)(F)F)c3)o2)cn1` the figure was less than 5.

As to `O=C(N/N=C/c1ccc(I)o1)c1ccccc1F`, the outcome was inactive.

Values taken from ChEMBL document CHEMBL1142458, “Computational structure-activity relationship analysis of non-peptide inducers of macrophage tumor necrosis factor-alpha production” (Bioorg Med Chem, 2008).
